Laboratory results published in ChEMBL document CHEMBL1136626, “Discovery of novel and selective IKK-beta serine-threonine protein kinase inhibitors. Part 1” (Bioorg Med Chem Lett, 2003).

Tests used:
A549 = experiment: In vitro concentration required to inhibit the TNF-alpha-induced RANTES production in A549 human lung epithelium cell line; format: functional, cell-based
How it was run: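 A549 human lung epithelial cells grown in D-MEM with 10% FCS, penicillin/streptomycin and 2 mM glutamine. Cells (4×10⁴/well) pretreated 1 h with compound or vehicle (0.1% DMSO), then stimulated with 100 ng/mL TNF-α for 24 h. RANTES in supernatants measured by quantitative sandwich fluorescent immunoassay.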

[1] = molecular target: T1, Inhibitor of nuclear factor kappa-B kinase subunit beta (Homo sapiens, UniProt O14920); experiment: In vitro inhibitory concentration required against recombinant human IkB kinase beta (IKK-beta)
T1 sequence (O14920 whole entry): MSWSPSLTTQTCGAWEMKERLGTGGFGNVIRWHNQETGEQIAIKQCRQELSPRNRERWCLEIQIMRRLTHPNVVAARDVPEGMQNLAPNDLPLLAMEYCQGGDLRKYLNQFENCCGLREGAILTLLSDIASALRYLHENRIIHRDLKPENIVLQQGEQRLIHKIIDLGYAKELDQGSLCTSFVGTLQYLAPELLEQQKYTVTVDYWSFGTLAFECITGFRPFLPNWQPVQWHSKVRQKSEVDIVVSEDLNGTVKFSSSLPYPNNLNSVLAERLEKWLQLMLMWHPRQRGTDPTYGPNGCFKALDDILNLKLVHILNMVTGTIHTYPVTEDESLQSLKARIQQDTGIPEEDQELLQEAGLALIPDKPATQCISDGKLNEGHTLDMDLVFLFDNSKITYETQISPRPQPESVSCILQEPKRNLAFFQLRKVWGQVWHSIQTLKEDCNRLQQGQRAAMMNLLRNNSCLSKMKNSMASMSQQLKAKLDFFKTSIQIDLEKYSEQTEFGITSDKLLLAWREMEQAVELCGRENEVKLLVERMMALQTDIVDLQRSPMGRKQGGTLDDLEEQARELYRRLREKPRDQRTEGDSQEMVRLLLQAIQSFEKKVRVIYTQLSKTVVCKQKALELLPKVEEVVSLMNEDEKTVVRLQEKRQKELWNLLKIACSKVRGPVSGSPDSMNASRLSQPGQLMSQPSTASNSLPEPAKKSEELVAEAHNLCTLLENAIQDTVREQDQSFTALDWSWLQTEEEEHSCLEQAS
How it was run: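 Recombinant His-tagged human IKK-β from baculovirus-infected insect cells, final […], with biotinylated GST-IκBα(1-54) substrate (final 0.2) in Tris-HCl pH 7.6 buffer with MgCl₂, DTT, Na₃VO₄ and BSA; DMSO final 0.25%. Started with ATP plus [γ-³³P]ATP, 2 h at rt, stopped with EDTA. Substrate captured on streptavidin plates, washed, counted by scintillation.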

Mus musculus [2] = experiment: In vivo LPS-induced TNF-alpha production in mice after ip administration (30 min pretreatment); format: functional
How it was run: (§1)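 Eight-week-old female BALB/c mice given 200 (per mouse) LPS ip in saline. Compound dosed ip 30 min before LPS, or po in 10% cremophor/saline 60 min before. Blood taken under pentobarbital anaesthesia 90 min after LPS. Plasma TNFα measured by ELISA; mean of 5 mice per group used to calculate percent reduction versus LPS controls; ED₅₀ reported.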

Mus musculus [3] = experiment: In vivo LPS-induced TNF-alpha production in mice after oral administration (60 min pretreatment); format: functional; how it was run: as §1

Structure (SMILES)	IC50 (A549) [µM]	IC50 [1] [µM]	ED50 (Mus musculus [2]) [mg/kg]	ED50 (Mus musculus [3]) [mg/kg]
N#Cc1c(-c2cccc(NC(=O)CC(N)C(=O)O)c2)cc(-c2ccccc2O)nc1N (stereo not given)	35	0.6		
N#Cc1c(-c2ccc([N+](=O)[O-])cc2)cc(-c2ccccc2O)nc1N	> 50	> 20		
N#Cc1c(-c2ccc(C(=O)O)cc2)cc(-c2ccccc2O)nc1N	> 50	0.7		
CN(C)c1ccc(-c2cc(-c3ccccc3O)nc(N)c2C#N)cc1	> 50	> 20		
N#Cc1c(-c2cccc(NC(=O)C(O)CCC(=O)O)c2)cc(-c2cc(F)ccc2O)nc1N (stereo not given)	> 50	1.7		
N#Cc1c(-c2cccc(NC(=O)C(O)CCC(=O)O)c2)cc(-c2ccc(O)cc2)nc1N (stereo not given)	> 50	> 20		
N#Cc1c(-c2ccccc2C(=O)O)cc(-c2ccccc2O)nc1N	> 50	0.7		
N#Cc1c(-c2ccccc2C(=O)NCCN2CCCCC2)cc(-c2ccccc2O)nc1N	6	0.5		
N#Cc1c(-c2cccc(NC(=O)C(O)CCC(=O)[O-])c2)cc(-c2ccccc2O)nc1N.[Na+] (stereo not given)	20	0.9	1.3	18.7
N#Cc1c(-c2cccc(C(=O)O)c2)cc(-c2ccccc2O)nc1N	> 50	2.5		
N#Cc1c(-c2cccc(NC(=O)C(O)CCC(=O)O)c2)cc(-c2ccccc2)nc1N (stereo not given)	> 50	> 20		
CC(=O)Nc1nc(-c2ccccc2O)cc(-c2cccc(NC(=O)CCN3CCCCC3)c2)c1C#N	30	15		
Cl.N#Cc1c(-c2ccc(N3CCCC3)c(NC(=O)CCN3CCCCC3)c2)cc(-c2ccccc2O)nc1N	0.8	1	0.8	10.1
CN(C)c1ccc(-c2cc(-c3ccccc3O)nc(N)c2C#N)cc1NC(=O)CCN1CCCCC1.Cl	8	0.8	0.6	
N#Cc1c(-c2cccc(NC(=O)CCN3CCCCC3)c2)cc(-c2cccc(O)c2)nc1N	10	> 20		
N#Cc1c(-c2cccc(NC(=O)CCN3CCCCC3)c2)cc(-c2ccccc2O)nc1O	> 50	> 20		
CCN(CC)c1nc(-c2ccccc2O)cc(-c2cccc(NC(=O)CCN3CCCCC3)c2)c1C#N		> 20		
N#Cc1c(-c2ccc(N3CCCCC3)c(NC(=O)CCN3CCCCC3)c2)cc(-c2ccccc2O)nc1N	5	2.5		
